According to PMC6959540 (Nuclear medicine and biology, 2012):

Experiments:
[1] = target: T1, hTRPV1 (Homo sapiens, UniProt Q8NER1); assay: [^3H]RTX competition binding on CHO cells transfected with hTRPV1; settings: read-out: binding affinity (Kd), [^3H]RTX as radioligand
In short: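 Stable Tet-Off CHO cells expressing human TRPV1 were induced 48 h in tetracycline-free medium, harvested and pelleted. Assay mix: DPBS with Ca2+/Mg2+, BSA 0.25 mg/mL, [3H]RTX 100 pM and varying competitor concentrations; 100 nM unlabelled RTX defined nonspecific binding. Incubation 60 min at 37 °C, ice-cooled, glycoprotein added, membranes pelleted by centrifugation. Pellets and supernatant were scintillation-counted and Ki fitted with the Hill equation.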

[2] = target: T1, hTRPV1; settings: read-out: IC50 reported for hTRPV1; cited from earlier work
[3] = target: T1, hTRPV1; assay: ^45Ca^2+ uptake in CHO-hTRPV1 cells; format: cell-based
In short: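 Tet-Off CHO-hTRPV1 cells at 50–70% confluency were induced 48 h without tetracycline. Assay medium was DMEM with BSA 0.25 mg/mL, 45Ca2+ 37 kBq/mL and increasing ligand concentrations. Antagonism wells also held capsaicin 75 nM; full-agonist reference was capsaicin 300 nM. After 5 min at 37 °C, cells were washed, lysed in RIPA buffer and scintillation-counted. Each point is the mean of four wells, fitted with the Hill equation.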

[4] = target: T2, rTRPV1 (Rattus norvegicus, UniProt O35433); assay: ^45Ca^2+ uptake in CHO-rTRPV1 cells; format: cell-based
In short: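 CHO-rTRPV1 cells (Tet-Off) were induced for about 48 h without tetracycline. They were then exposed for 5 min at 37 °C to DMEM containing BSA (0.25 mg/mL), 45Ca2+ (37 kBq/mL) and increasing test compound. Agonism was referenced to 300 nM capsaicin, and antagonism was tested against 75 nM capsaicin. Cells were washed, lysed in RIPA buffer and scintillation-counted. Each point was the mean of four wells, fitted to the Hill equation.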

[5] = target: T2, rTRPV1; assay: [^3H]RTX competition binding on CHO cells transfected with rTRPV1; settings: read-out: binding affinity (Kd), [^3H]RTX as radioligand
In short: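 A stable Tet-Off CHO line with rat TRPV1 was induced for 48 h in tetracycline-free medium, harvested and pelleted, and pellets were stored at −20 °C. Binding used [3H]RTX (100 pM) plus graded competitor in DPBS with Ca2+/Mg2+ and BSA (0.25 mg/mL), at 37 °C for 60 min. Nonspecific binding was set with 100 nM unlabelled RTX. Membranes were pelleted after glycoprotein addition and scintillation-counted. Parameters came from Hill equation fits.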

[6] = Biodistribution in control NMRI mice; format: in vivo; settings: for % ID / % ID/g: control mice i.v.
In short: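 Male NMRI mice (32–43 g) under pentobarbital (60 mg/kg i.p.) or isoflurane (2% in oxygen) received about 9.25 MBq of radiotracer in saline via a lateral tail vein. They were decapitated at 2, 10 or 60 min p.i. (n=4 per time point). Organs and blood were dissected, weighed and gamma-counted. %ID was organ cpm over total recovered cpm. Blood mass was taken as 7% of body mass.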

[7] = Plasma radiometabolites in mice; format: in vivo; settings: mouse plasma
[8] = system: TRPV1 receptor; assay: Biodistribution in NMRI mice pretreated with BCTC or SB366791; format: in vivo; settings: 60 min p.i.
In short: (§1)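 Male NMRI mice (32–43 g), either pretreated s.c. 1 h before tracer or TRPV1−/−. Tracer was diluted in saline (<10% ethanol) and ~9.25 MBq given via lateral tail vein under pentobarbital (60 mg/kg i.p.) or isoflurane (2% in O2). Mice were decapitated at 2, 10 or 60 min (n=4 per time point). Tissues and blood were weighed and gamma-counted, and trigeminal nerve-to-blood activity ratios calculated. Values are mean ± SEM.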

[9] = system: TRPV1 receptor; assay: Biodistribution in TRPV1^-/- mice; format: in vivo; settings: 60 min p.i.
In short: as §1

[10] = Distribution coefficient n-octanol/phosphate buffer pH 7.4; format: physicochemical; settings: 1-octanol / 0.025 M phosphate buffer pH 7.4
In short: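 HPLC-purified radiotracer (~37 MBq/mL in saline) was added to equal volumes of n-octanol and 0.025 M sodium phosphate buffer pH 7.4 (n=8). Tubes were vortexed for 1 min at room temperature and centrifuged at 3000 rpm for 10 min. Phase aliquots were weighed and gamma-counted. D was calculated as cpm/mL octanol over cpm/mL buffer, with volumes derived from mass and phase density.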

[11] = Brain radiometabolites in mice; format: in vivo; settings: mouse brain
[12] = read-out: antagonist activity (Ki), capsaicin 75 nM
[13] = control mice, pentobarbital, i.v.

T2 sequence (O35433 whole entry): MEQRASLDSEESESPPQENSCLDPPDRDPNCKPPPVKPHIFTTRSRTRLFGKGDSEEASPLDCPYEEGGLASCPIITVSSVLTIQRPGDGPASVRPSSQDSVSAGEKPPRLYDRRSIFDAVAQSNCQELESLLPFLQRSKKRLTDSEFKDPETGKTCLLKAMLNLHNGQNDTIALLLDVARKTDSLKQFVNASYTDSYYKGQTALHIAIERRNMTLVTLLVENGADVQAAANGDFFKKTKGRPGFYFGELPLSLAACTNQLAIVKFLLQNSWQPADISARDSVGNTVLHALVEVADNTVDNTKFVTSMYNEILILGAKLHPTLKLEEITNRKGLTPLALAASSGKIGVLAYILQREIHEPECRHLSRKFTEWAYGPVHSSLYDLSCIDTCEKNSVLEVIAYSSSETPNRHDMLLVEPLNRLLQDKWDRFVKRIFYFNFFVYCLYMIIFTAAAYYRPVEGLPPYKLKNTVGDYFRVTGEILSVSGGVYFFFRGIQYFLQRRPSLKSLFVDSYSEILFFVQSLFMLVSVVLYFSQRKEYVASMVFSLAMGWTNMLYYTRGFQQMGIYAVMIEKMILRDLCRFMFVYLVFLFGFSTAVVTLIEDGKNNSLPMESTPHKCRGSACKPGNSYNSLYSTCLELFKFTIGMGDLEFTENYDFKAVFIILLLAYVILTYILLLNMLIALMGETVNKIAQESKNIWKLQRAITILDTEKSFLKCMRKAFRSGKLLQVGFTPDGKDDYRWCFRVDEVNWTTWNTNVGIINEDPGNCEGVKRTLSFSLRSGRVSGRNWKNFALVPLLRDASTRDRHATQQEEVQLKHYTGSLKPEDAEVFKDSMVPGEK
T1 sequence (Q8NER1 whole entry): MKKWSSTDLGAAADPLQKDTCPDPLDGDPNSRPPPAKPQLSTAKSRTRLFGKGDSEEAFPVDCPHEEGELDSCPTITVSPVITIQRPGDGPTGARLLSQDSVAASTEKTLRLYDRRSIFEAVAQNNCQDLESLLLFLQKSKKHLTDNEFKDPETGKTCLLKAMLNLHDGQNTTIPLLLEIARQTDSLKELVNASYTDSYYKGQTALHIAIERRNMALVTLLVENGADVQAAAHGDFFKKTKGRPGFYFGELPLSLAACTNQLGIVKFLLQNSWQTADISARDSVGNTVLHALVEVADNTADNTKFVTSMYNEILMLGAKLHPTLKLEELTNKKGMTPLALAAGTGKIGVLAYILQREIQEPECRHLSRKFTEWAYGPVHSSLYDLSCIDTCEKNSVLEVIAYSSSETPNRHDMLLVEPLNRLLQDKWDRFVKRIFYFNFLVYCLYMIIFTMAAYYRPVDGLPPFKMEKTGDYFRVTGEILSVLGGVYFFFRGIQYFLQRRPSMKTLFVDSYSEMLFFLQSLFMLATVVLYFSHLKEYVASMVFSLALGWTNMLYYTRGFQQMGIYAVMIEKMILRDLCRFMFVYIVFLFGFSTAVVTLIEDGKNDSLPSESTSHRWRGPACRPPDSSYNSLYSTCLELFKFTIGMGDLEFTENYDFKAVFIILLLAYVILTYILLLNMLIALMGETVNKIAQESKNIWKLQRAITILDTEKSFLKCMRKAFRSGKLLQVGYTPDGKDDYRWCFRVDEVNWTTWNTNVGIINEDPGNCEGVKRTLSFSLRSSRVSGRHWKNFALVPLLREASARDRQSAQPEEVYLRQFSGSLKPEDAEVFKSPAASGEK

SMILES: COc1cccc(NC(=O)/C=C/c2ccc(Cl)cc2)c1 [SB366791, N-(3-methoxyphenyl)-4-chlorocinnamide]
- Kd [1]: 280 ± 56 nM
- IC50 [2]: 5.7 nM
- agonist effects ([3]; agonism assay): No agonist effects were observed
- Ki [3, 12]: 197 ± 17 nM
- agonist effects ([4]; agonism assay): No agonist effects were observed
- Ki [4, 12]: 334 ± 17 nM
- Kd [5]: 780 ± 140 nM

SMILES: [11CH3]Oc1cccc(NC(=O)/C=C/c2ccc(Cl)cc2)c1 [[^11C]SB366791]
- % ID ([6]; Bladder+urine, 2 min p.i.): 0.2±0.1 % ID
- % ID ([6]; Bladder+urine, 10 min p.i.): 8.0±2.5 % ID
- % ID ([6]; Bladder+urine, 60 min p.i.): 25.9±12.0 % ID
- % ID ([6]; Blood, 2 min p.i.): 9.9±1.0 % ID
- % ID/g ([6]; Blood, 2 min p.i.): 3.6±0.4 % ID/g
- % ID ([6]; Blood, 10 min p.i.): 6.9±0.5 % ID
- % ID/g ([6]; Blood, 10 min p.i.): 2.6±0.2 % ID/g
- % ID ([6]; Blood, 60 min p.i.): 2.3±0.2 % ID
- % ID/g ([6]; Blood, 60 min p.i.): 0.8±0.1 % ID/g
- % ID/g ([6]; Bone, 2 min p.i.): 1.5±0.2 % ID/g
- % ID/g ([6]; Bone, 10 min p.i.): 1.2±0.4 % ID/g
- % ID/g ([6]; Bone, 60 min p.i.): 0.9±0.2 % ID/g
- % ID ([6]; Carcass, 2 min p.i.): 44.5±3.6 % ID
- % ID ([6]; Carcass, 10 min p.i.): 48.6±2.2 % ID
- % ID ([6]; Carcass, 60 min p.i.): 19.3±3.3 % ID
- % ID ([6]; Cerebellum, 2 min p.i.): 0.4±0.1 % ID
- % ID/g ([6]; Cerebellum, 2 min p.i.): 3.9±0.4 % ID/g
- % ID ([6]; Cerebellum, 10 min p.i.): 0.1±0.0 % ID
- % ID/g ([6]; Cerebellum, 10 min p.i.): 1.1±0.1 % ID/g
- % ID ([6]; Cerebellum, 60 min p.i.): 0.0±0.0 % ID
- % ID/g ([6]; Cerebellum, 60 min p.i.): 0.3±0.1 % ID/g
- % ID ([6]; Cerebrum, 2 min p.i.): 1.2±0.2 % ID
- % ID/g ([6]; Cerebrum, 2 min p.i.): 3.7±0.5 % ID/g
- % ID ([6]; Cerebrum, 10 min p.i.): 0.4±0.0 % ID
- % ID/g ([6]; Cerebrum, 10 min p.i.): 1.2±0.1 % ID/g
- % ID ([6]; Cerebrum, 60 min p.i.): 0.1±0.0 % ID
- % ID/g ([6]; Cerebrum, 60 min p.i.): 0.3±0.0 % ID/g
- % ID ([6]; Heart, 2 min p.i.): 0.9±0.1 % ID
- % ID/g ([6]; Heart, 2 min p.i.): 5.0±1.0 % ID/g
- % ID ([6]; Heart, 10 min p.i.): 0.3±0.1 % ID
- % ID/g ([6]; Heart, 10 min p.i.): 1.8±0.2 % ID/g
- % ID ([6]; Heart, 60 min p.i.): 0.1±0.0 % ID
- % ID/g ([6]; Heart, 60 min p.i.): 0.6±0.0 % ID/g
- % ID ([6]; Intestines, 2 min p.i.): 8.9±0.6 % ID
- % ID ([6]; Intestines, 10 min p.i.): 13.0±1.5 % ID
- % ID ([6]; Intestines, 60 min p.i.): 33.8±6.2 % ID
- % ID ([6]; Kidneys, 2 min p.i.): 4.5±0.2 % ID
- % ID/g ([6]; Kidneys, 2 min p.i.): 7.1±0.8 % ID/g
- % ID ([6]; Kidneys, 10 min p.i.): 5.0±1.0 % ID
- % ID/g ([6]; Kidneys, 10 min p.i.): 7.9±1.2 % ID/g
- % ID ([6]; Kidneys, 60 min p.i.): 1.9±0.4 % ID
- % ID/g ([6]; Kidneys, 60 min p.i.): 2.8±0.5 % ID/g
- % ID ([6]; Liver, 2 min p.i.): 28.6±2.5 % ID
- % ID/g ([6]; Liver, 2 min p.i.): 14.2±2.5 % ID/g
- % ID ([6]; Liver, 10 min p.i.): 16.1±1.6 % ID
- % ID/g ([6]; Liver, 10 min p.i.): 8.7±1.0 % ID/g
- % ID ([6]; Liver, 60 min p.i.): 8.9±3.2 % ID
- % ID/g ([6]; Liver, 60 min p.i.): 4.6±2.1 % ID/g
- % ID ([6]; Lungs, 2 min p.i.): 1.5±0.4 % ID
- % ID/g ([6]; Lungs, 2 min p.i.): 4.5±0.3 % ID/g
- % ID ([6]; Lungs, 10 min p.i.): 0.9±0.2 % ID
- % ID/g ([6]; Lungs, 10 min p.i.): 2.7±0.1 % ID/g
- % ID ([6]; Lungs, 60 min p.i.): 0.5±0.2 % ID
- % ID/g ([6]; Lungs, 60 min p.i.): 1.6±1.0 % ID/g
- % ID/g ([6]; Muscle, 2 min p.i.): 1.2±0.3 % ID/g
- % ID/g ([6]; Muscle, 10 min p.i.): 1.3±0.2 % ID/g
- % ID/g ([6]; Muscle, 60 min p.i.): 0.4±0.1 % ID/g
- % ID ([6]; Pancreas, 2 min p.i.): 1.1±0.1 % ID
- % ID/g ([6]; Pancreas, 2 min p.i.): 5.4±0.9 % ID/g
- % ID ([6]; Pancreas, 10 min p.i.): 0.6±0.1 % ID
- % ID/g ([6]; Pancreas, 10 min p.i.): 2.7±0.2 % ID/g
- % ID ([6]; Pancreas, 60 min p.i.): 0.5±0.2 % ID
- % ID/g ([6]; Pancreas, 60 min p.i.): 2.0±0.5 % ID/g
- % ID/g ([6]; Skin, 2 min p.i.): 1.3±0.1 % ID/g
- % ID/g ([6]; Skin, 10 min p.i.): 2.4±0.3 % ID/g
- % ID/g ([6]; Skin, 60 min p.i.): 1.1±0.3 % ID/g
- % ID ([6]; Spleen, 2 min p.i.): 0.6±0.2 % ID
- % ID/g ([6]; Spleen, 2 min p.i.): 4.0±0.8 % ID/g
- % ID ([6]; Spleen, 10 min p.i.): 0.2±0.0 % ID
- % ID/g ([6]; Spleen, 10 min p.i.): 2.0±0.2 % ID/g
- % ID ([6]; Spleen, 60 min p.i.): 0.2±0.0 % ID
- % ID/g ([6]; Spleen, 60 min p.i.): 1.4±0.3 % ID/g
- % ID ([6]; Stomach, 2 min p.i.): 1.4±0.2 % ID
- % ID ([6]; Stomach, 10 min p.i.): 2.0±0.7 % ID
- % ID ([6]; Stomach, 60 min p.i.): 1.8±0.7 % ID
- % ID ([6]; Trigeminal nerve, 2 min p.i.): 0.02±0.00 % ID
- % ID/g ([6]; Trigeminal nerve, 2 min p.i.): 4.2±0.4 % ID/g
- % ID ([6]; Trigeminal nerve, 10 min p.i.): 0.01±0.00 % ID
- % ID/g ([6]; Trigeminal nerve, 10 min p.i.): 3.4±0.2 % ID/g
- % ID ([6]; Trigeminal nerve, 60 min p.i.): 0.01±0.00 % ID
- % ID/g ([6]; Trigeminal nerve, 60 min p.i.): 2.9±0.7 % ID/g
- total brain uptake ([6]; control mice, 2 min after injection): 1.6 % ID
- total brain uptake ([6]; control mice, 60 min p.i.): 0.1 % ID
- SUV in trigeminal nerve, isoflurane versus pentobarbital anaesthesia ([6]; control mice, isoflurane 2% in oxygen compared with pentobarbital 60 mg/kg i.p.): remarkable lower
- blood 2 min/60 min ratio [6, 13]: 4.3
- trigeminal nerve 2 min/60 min ratio [6, 13]: 1.5
- intact tracer in plasma, of recovered radioactivity ([7]; 2 min after i.v. injection): 52.0±3.0%
- radiometabolites in plasma ([7]; 2 min p.i.): 48.0%±3.0
- radiometabolites in plasma ([7]; 10 min p.i.): 82.4%±1.9
- trigeminal nerve-to-blood activity ratio ([8]; mice pretreated with BCTC 10 mg/kg s.c. 1 h before tracer): 1.0
- trigeminal nerve-to-blood activity ratio ([8]; mice pretreated with SB366791 10 mg/kg s.c. 1 h before tracer): 1.3
- trigeminal nerve-to-blood activity ratio [9]: 0.8
- log D [10]: 3.5±0.1
- intact tracer in brain, of total recovered radioactivity ([11]; 2 min after injection): 85.6%±3.7
- intact tracer in brain, of total recovered radioactivity ([11]; 10 min after injection): 67.2%±0.7
